Measured values: ChEMBL document CHEMBL1137302 (J Med Chem, 2006)
Active and inactive are the calls of the source. The rule behind the calls is not given here.

What was measured:
D(4) dopamine receptor [1] = molecular target: T1, D(4) dopamine receptor (Homo sapiens, UniProt P21917); assay: Agonist activity at human D4.4 receptor in HEK293 cells coexpressing G-alpha-qo5 by FLIPR; type: functional, cell-based
T1 sequence (P21917 whole entry): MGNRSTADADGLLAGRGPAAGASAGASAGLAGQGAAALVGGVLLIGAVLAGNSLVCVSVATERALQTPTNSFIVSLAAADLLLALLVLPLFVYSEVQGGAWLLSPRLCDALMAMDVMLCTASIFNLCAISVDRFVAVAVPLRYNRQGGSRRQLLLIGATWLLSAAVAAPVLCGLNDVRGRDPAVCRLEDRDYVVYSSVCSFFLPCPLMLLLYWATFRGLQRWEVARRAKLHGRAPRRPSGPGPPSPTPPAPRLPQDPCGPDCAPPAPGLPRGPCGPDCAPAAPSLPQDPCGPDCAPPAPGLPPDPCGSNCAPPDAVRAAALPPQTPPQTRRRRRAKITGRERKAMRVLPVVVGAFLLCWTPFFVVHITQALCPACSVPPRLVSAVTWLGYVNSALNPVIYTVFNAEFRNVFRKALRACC

[2] = molecular target: T2, D(4) dopamine receptor (Homo sapiens) (UniProt P21917); assay: Activity at human D4.4 receptor in HEK293 cells co-expressing Galphaqo5 by FLIPR; type: functional, cell-based
T2 sequence (whole entry): T1 sequence (P21917 whole entry)

[3] = molecular target: T2, D(4) dopamine receptor (Homo sapiens); assay: Agonist activity at human D4.4 receptor in HEK293 cells coexpressing G-alpha-qo5 by FLIPR upto 10 uM; type: functional, cell-based
[4] = test system: D(2) dopamine receptor (Mustela putorius furo); assay: Agonist activity at ferret D2 receptor in HEK293 cells coexpressing Galphaqo5 by FLIPR relative to dopamine upto 10 uM
D(2) dopamine receptor [5] = molecular target: T3, D(2) dopamine receptor (Homo sapiens, UniProt P14416); assay: Agonist activity at human D2 receptor in HEK293 cells coexpressing G-alpha-qo5 by FLIPR relative to dopamine upto 10 uM; type: functional, cell-based
In short: (§1)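 Ca2+ flux by FLIPR in HEK cells cotransfected with the D2 receptor (human, ferret or rat) plus chimeric G protein Gqo5.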

[6] = Agonist activity at ferret D4 receptor in HEK293 cells coexpressing G-alpha-qo5 by FLIPR; type: functional, cell-based, Mustela putorius furo; conditions: Mustela putorius
In short: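 HEK cells cotransfected with ferret D4 receptor and chimeric G protein Gqo5, with receptor activation read as a calcium flux signal on FLIPR. EC50 is the concentration giving half-maximal activation.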

Rattus norvegicus = assay: Proerectile activity in rat measured as incidence of penile erection at 0.1 umol/kg, sc; type: functional
In short: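 Conscious male rats were given a single subcutaneous injection and observed for penile erections over the following 60 min. The read-out was the incidence of erections, expressed as % of animals ± SEM (n = 12–32 animals per group), with significance tested against controls. The value is the maximal incidence at the maximally effective dose.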

D(2) dopamine receptor [7] = molecular target: T3, D(2) dopamine receptor; assay: Binding affinity to human D2S receptor
[8] = molecular target: T4, D(4) dopamine receptor (Rattus norvegicus) (UniProt P30729); assay: Agonist activity at rat D4 receptor in HEK293 cells co-expressing Galphaqo5 by FLIPR relative to dopamine; type: functional, cell-based
T4 sequence (whole entry): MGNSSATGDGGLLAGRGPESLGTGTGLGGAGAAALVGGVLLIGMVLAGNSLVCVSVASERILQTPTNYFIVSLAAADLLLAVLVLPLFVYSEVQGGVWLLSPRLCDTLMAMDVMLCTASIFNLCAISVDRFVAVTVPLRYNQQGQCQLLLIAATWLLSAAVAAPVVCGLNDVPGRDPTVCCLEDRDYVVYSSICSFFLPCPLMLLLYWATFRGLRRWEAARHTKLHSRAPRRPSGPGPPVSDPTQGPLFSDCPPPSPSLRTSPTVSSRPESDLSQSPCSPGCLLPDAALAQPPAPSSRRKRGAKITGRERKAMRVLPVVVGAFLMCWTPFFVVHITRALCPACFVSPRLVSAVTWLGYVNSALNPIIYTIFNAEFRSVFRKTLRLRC

[9] = Agonist activity at ferret D4 receptor in HEK293 cells coexpressing G-alpha-qo5 by FLIPR relative to dopamine; type: functional, Mustela putorius furo
D(2) dopamine receptor [10] = molecular target: T3, D(2) dopamine receptor; assay: Displacement of [125I]7-OH-PIPAT from human D2L receptor expressed in HEK293 cell membrane; type: cell membranes
[11] = molecular target: D(3) dopamine receptor (Homo sapiens) (UniProt P35462); assay: Agonist activity at human D3 receptor in HEK293 cells coexpressing G-alpha-qo5 by FLIPR upto 10 uM; type: functional, cell-based
[12] = molecular target: D(2) dopamine receptor (Rattus norvegicus) (UniProt P61169); assay: Agonist activity at rat D2 receptor in HEK293 cells coexpressing G-alpha-qo5 by FLIPR relative to dopamine upto 10 uM; type: functional, cell-based; in short: as §1
Mustela putorius furo [13] = organism: Mustela putorius furo; assay: Induction of nausea in ferret; type: functional, organism-based
Mustela putorius furo [14] = organism: Mustela putorius furo; assay: Induction of emesis in ferret; type: functional, organism-based
D(4) dopamine receptor [15] = molecular target: T1, D(4) dopamine receptor; assay: Displacement of [3H]A369508 from human D4 receptor expressed in HEK293 cell membrane; type: cell membranes
D(4) dopamine receptor [16] = molecular target: T5, D(4) dopamine receptor (Rattus norvegicus, UniProt P30729); assay: Agonist activity at rat D4 receptor in HEK293 cells coexpressing G-alpha-qo5 by FLIPR; type: functional, cell-based
T5 sequence (P30729 whole entry): T4 sequence (whole entry)

[17] = Bioavailability in Sprague-Dawley rat at 1 mg/kg, po; type: ADME, organism-based; conditions: in vivo
In short: (§2)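 Single 1 mg/kg dose given iv, sc or orally to Sprague-Dawley rats, dogs and monkeys; plasma concentrations followed over time (mean ± SEM, n = 3). Cmax, AUC, half-life, clearance and bioavailability calculated from the curves.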

[18] = Half life in Sprague-Dawley rat at 1 mg/kg, sc; type: ADME, organism-based; parameters: dose 1 mg/kg, route subcutaneous; conditions: in vivo; in short: as §2
[19] = Bioavailability in Sprague-Dawley rat at 1 mg/kg, sc; type: ADME, organism-based; conditions: in vivo; in short: as §2

T3 sequence (P14416 whole entry): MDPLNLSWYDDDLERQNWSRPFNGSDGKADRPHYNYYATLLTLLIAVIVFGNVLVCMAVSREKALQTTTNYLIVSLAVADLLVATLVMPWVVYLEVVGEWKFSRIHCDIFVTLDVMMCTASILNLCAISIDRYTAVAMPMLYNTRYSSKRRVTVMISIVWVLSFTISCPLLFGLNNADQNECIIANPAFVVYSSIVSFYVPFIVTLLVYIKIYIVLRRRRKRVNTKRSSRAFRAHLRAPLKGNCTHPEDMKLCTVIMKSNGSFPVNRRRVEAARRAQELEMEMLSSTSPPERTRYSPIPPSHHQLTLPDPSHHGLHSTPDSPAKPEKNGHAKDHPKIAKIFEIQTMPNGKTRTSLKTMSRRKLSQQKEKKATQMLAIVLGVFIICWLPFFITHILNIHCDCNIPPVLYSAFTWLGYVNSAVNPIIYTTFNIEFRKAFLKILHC
D(3) dopamine receptor (Homo sapiens), sequence (P35462 whole entry): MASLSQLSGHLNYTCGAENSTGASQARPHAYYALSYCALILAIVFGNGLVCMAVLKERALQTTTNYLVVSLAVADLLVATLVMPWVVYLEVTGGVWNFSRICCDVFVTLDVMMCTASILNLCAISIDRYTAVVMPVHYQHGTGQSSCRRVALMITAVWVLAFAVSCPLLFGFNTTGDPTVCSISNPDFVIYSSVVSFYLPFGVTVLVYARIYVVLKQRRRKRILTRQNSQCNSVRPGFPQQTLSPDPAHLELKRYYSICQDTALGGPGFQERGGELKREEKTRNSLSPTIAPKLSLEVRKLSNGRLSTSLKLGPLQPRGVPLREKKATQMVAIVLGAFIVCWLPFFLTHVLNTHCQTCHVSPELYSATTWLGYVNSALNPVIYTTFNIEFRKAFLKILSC
D(2) dopamine receptor (Rattus norvegicus), sequence (P61169 whole entry): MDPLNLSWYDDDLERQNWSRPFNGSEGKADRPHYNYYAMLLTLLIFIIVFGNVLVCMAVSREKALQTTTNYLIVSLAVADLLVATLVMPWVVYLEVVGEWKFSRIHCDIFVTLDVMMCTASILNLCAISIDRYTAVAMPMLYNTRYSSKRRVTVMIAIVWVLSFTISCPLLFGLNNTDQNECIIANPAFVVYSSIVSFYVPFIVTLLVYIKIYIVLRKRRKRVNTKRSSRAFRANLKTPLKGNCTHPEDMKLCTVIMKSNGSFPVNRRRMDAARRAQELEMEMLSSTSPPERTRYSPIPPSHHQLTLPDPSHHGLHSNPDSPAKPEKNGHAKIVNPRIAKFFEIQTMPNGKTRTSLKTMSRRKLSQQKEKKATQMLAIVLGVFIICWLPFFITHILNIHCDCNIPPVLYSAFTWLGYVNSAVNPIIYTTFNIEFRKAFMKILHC

EC50 (D(4) dopamine receptor [1]) | SMILES | other results
180 nM | O=C(CN1CCC(c2cccc[n+]2[O-])CC1)Nc1cccc(Cl)c1Cl | –
18 nM | Cc1cc(NC(=O)CN2CCC(c3cccc[n+]3[O-])CC2)ccc1F | –
473 nM | O=C(CN1CCC(c2cccc[n+]2[O-])CC1)Nc1ccc(F)cc1C(F)(F)F | –
324 nM | CCOc1cccc(C(=O)NCN2CCC(c3cccc[n+]3[O-])CC2)c1 | –
103 nM | O=C(CN1CCC(c2cccc[n+]2[O-])CC1)Nc1ccc(F)cc1F | –
90 nM | Cc1cc(C)cc(C(=O)NCN2CCC(c3cccc[n+]3[O-])CC2)c1 | –
38 nM | Cc1ccc(C(=O)NCN2CCC(c3cccc[n+]3[O-])CC2)cc1C | –
115 nM | O=C(NCN1CCC(c2cccc[n+]2[O-])CC1)c1ccc2ccccc2c1 | –
52 nM | Cc1cc(C)cc(NC(=O)CN2CCC(c3cccc[n+]3[O-])CC2)c1 | –
555 nM | CC(C)Oc1cccc(NC(=O)CN2CCC(c3cccc[n+]3[O-])CC2)c1 | –
66 nM | Cc1cc(Br)ccc1NC(=O)CN1CCC(c2cccc[n+]2[O-])CC1 | –
63 nM | O=C(NCN1CCC(c2cccc[n+]2[O-])CC1)c1ccc(F)c(Cl)c1 | –
50 nM | Cc1cc(C(=O)NCN2CCC(c3cccc[n+]3[O-])CC2)ccc1F | –
85 nM | Cc1ccc(C(=O)NCN2CCC(c3cccc[n+]3[O-])CC2)cc1C(F)(F)F | –
170 nM | O=C(NCN1CCC(c2cccc[n+]2[O-])CC1)c1ccc(OC(F)(F)F)c(Cl)c1 | –
62 nM | O=C(CN1CCC(c2cccc[n+]2[O-])CC1)Nc1cccc(Cl)c1 | –
532 nM | O=C(NCN1CCC(c2cccc[n+]2[O-])CC1)c1ccccc1 | Activity ([2]; filed as partial agonist): Partial agonist
340 nM | COc1cccc(C)c1NC(=O)CN1CCC(c2cccc[n+]2[O-])CC1 | –
2460 nM | Cc1cc(C(=O)NCN2CCC(c3cccc[n+]3[O-])CC2)ccc1Cl | –

The remaining lines, values behind:

SMILES | EC50 (D(4) dopamine receptor [1]) | other results
c1ccc(C2CCN(Cc3nc4ccccc4[nH]3)CC2)nc1 | 12 nM | –
Cc1cccc(NC(=O)CN2CCC(c3ccc(O)cc3)CC2)c1 | 70 nM | Activity ([2]; filed as partial agonist): Partial agonist
O=C(CN1CCC(c2cccc[n+]2[O-])CC1)Nc1cccc(OC(F)(F)F)c1 | 135 nM | –
COc1ccc(C2CCN(CC(=O)Nc3cccc(C)c3)CC2)cc1 | – | Activity [3]: inactive
Oc1ccc(N2CCN(Cc3nc4ccccc4[nH]3)CC2)nc1 | 2.4 nM | Activity [4]: inactive; Activity (D(2) dopamine receptor [5]): inactive; EC50 [6]: 5 nM; Activity (Rattus norvegicus): 60%; Ki (D(2) dopamine receptor [7]): > 10000 nM; Efficacy [8]: 66%; Efficacy [9]: 48%; Ki (D(2) dopamine receptor [10]): > 10000 nM; Activity [11]: inactive; Activity [12]: inactive; Activity ([2]; filed as partial agonist): Partial agonist; Activity (Mustela putorius furo [13]): inactive; Activity (Mustela putorius furo [14]): inactive; Ki (D(4) dopamine receptor [15]): 17 nM; EC50 (D(4) dopamine receptor [16]): 13.7 nM
Cc1cccc(NC(=O)CN2CCC(c3ccccc3C#N)CC2)c1 | 8 nM | –
Cc1cccc(NC(=O)CN2CCC(c3ccccn3)CC2)c1 | 14 nM | bioavailability [17]: 0%; half-life [18]: 42 min; Activity (Rattus norvegicus): 75%; bioavailability [19]: 57%; Activity ([2]; filed as agonist): Agonist; Ki (D(4) dopamine receptor [15]): 8 nM
COc1cccc(C)c1NC(=O)CN1CCC(c2ccccn2)CC1 | 40 nM | –
Cc1cccc(NC(=O)CN2CCC(c3ncccc3C#N)CC2)c1 | 36 nM | –
c1ccc(N2CCN(Cc3nc4ccccc4[nH]3)CC2)nc1 | – | Activity ([2]; filed as partial agonist): Partial agonist
Cc1cccc(Cl)c1NC(=O)CN1CCC(c2ccccn2)CC1 | 60 nM | –
Cc1cccc(NC(=O)CN2CCC(c3cccc(F)c3)CC2)c1 | 512 nM | –
Cc1cccc(NC(=O)CN2CCC(c3nccs3)CC2)c1 | 1 nM | –
Cc1cccc(C(=O)NCN2CCC(c3nccs3)CC2)c1 | 9.8 nM | –
COc1ccccc1C1CCN(CC(=O)Nc2cccc(C)c2)CC1 | 420 nM | –
